The record followed here is ChEMBL document CHEMBL4823271, “Synthesis and structure-activity relationship of new chalcone linked 5-phenyl-3-isoxazolecarboxylic acid methyl esters potentially active against drug resistant Mycobacterium tuberculosis” (Eur J Med Chem, 2021).

Data set [1] concerns Mycobacterium tuberculosis. Put plainly: Antimycobacterial activity against Mycobacterium tuberculosis H37Rv ATCC 27294 assessed as reduction in bacterial growth incubated for […] by broth microdilution assay. In kind it is functional. For orientation: In broth dilution the organism is exposed to a series of concentrations in liquid medium.
In data set [2] the test system is Mycobacterium tuberculosis. As to the kind of experiment: Antitubercular activity against Mycobacterium tuberculosis H37Rv assessed as bacterial growth inhibition after 7 days by broth microdilution assay. In kind it is functional. The conditions noted are these: 168 h, dose 0.03-64 µg/ml, time 7 day. The method in brief:
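Compounds were tested in broth microdilution from 64 downward, incubated 37 °C for 7 days, then resazurin (PrestoBlue) added. MIC is the lowest concentration preventing the blue-to-pink change, run in triplicate, reporting the value obtained at least twice of three.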

The subject of data set [3] is Mycobacteroides abscessus. As to the kind of experiment: Antimycobacterial activity against Mycobacterium abscessus ATCC 19977 assessed as visible growth inhibition incubated for 16 to 18 hrs. The data set is classed as functional, organism-based. The following applies: time 16-18 hrs.
A short description of data set [4]: Cytotoxicity against African green monkey vero cells assessed as reduction in cell viability measured after 72 hrs by MTT assay. The data set is classed as cell-based. The following applies: chlorocebus sabaeus. The essentials: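 Vero cells seeded at ~10³ cells/well and grown 24 h at 37 °C, 5% CO₂, then exposed to compound (100 to 5 mg/l) for 72 h. MTT was added […] for 4 h and formazan dissolved in DMSO. CC50 is the lowest concentration giving 50% viability reduction. Doxorubicin was the positive control, run in triplicate.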

The subject of data set [5] is Mycolicibacterium fortuitum. As to the kind of experiment: Antimycobacterial activity against Mycobacterium fortuitum ATCC 6841 assessed as visible growth inhibition incubated for 16 to 18 hrs. In kind it is functional, organism-based. The following applies: time 16-18 hrs.
For the next data set, the system named is Mycobacteroides chelonae. As to the kind of experiment: Antimycobacterial activity against Mycobacterium chelonae ATCC 35752 assessed as visible growth inhibition incubated for 16 to 18 hrs. The data set is classed as functional, organism-based. The conditions noted are these: time 16-18 hrs.
The nature of data set [6]: Selectivity index, ratio of CC50 for African green monkey Vero cells to MIC for Antitubercular activity against Mycobacterium tuberculosis H37Rv. In kind it is toxicity. The following applies: read-out: Selectivity Index. The essentials: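 Selectivity index calculated as Vero CC50 (MTT, 72 h) divided by the H37Rv MIC from the resazurin broth microdilution assay.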

In brackets after ≈: the same amount, converted by molar mass. Activity calls are given as the source filed them. The rule behind the calls is not given here.

Consider `NNC(=O)c1ccncc1` [ISONIAZID], for which the MIC in data set [1] and in data set [2] was 0.03 µg/mL (≈ 0.219 µM) each time.

For the compound `CCOC(=O)c1cc(/C=C/c2c(Cl)cncc2Cl)on1`, the MIC in data set [1] stood at 0.5 µg/mL (≈ 1.6 µM); in data set [2], 0.18 µg/mL (≈ 0.575 µM).

Turning to `COC(=O)c1cc(-c2cccc(NC(=O)c3ccc(/C=C/C(=O)c4cccc([N+](=O)[O-])c4)cc3)c2)on1`, the outcome (in data set [3]; in data set [5]; with Mycobacteroides chelonae) was inactive. Further, the MIC in data set [2] turned out to be 2 µg/mL (≈ 4.02 µM). In data set [4], the CC50 at 72 h was over 40 µg/mL. Besides, in data set [6], the selectivity ratio is over 20.

For `COC(=O)c1cc(-c2cccc(NC(=O)c3ccc(/C=C/C(=O)c4cc(OC)c(OC)c(OC)c4)cc3)c2)on1`, the outcome (in data set [3]; in data set [5]; in the data set on Mycobacteroides chelonae) was inactive. Moreover, in data set [2], the MIC stood at 1 µg/mL (≈ 1.84 µM). Also, in data set [4], the cytotoxic concentration (CC50) at 72 h was over 50 µg/mL. In addition, in data set [6], the selectivity ratio is over 50.

For the compound `COC(=O)c1cc(-c2cccc(NC(=O)c3ccc(/C=C/C(=O)c4cc(F)ccc4F)cc3)c2)on1`, the result (in data set [3]; in data set [5]; in the data set on Mycobacteroides chelonae) was inactive. In addition, the MIC in data set [2] was determined as 1 µg/mL (≈ 2.05 µM). Also, the cytotoxic concentration (CC50) at 72 h in data set [4] was over 40 µg/mL. Further, the selectivity ratio in data set [6] is over 40.

As to `COC(=O)c1cc(-c2cccc(NC(=O)c3ccc(/C=C/C(=O)c4cccc(F)c4)cc3)c2)on1`, the result (in data set [3]; in data set [5]; in the data set on Mycobacteroides chelonae) was inactive. In data set [2], the MIC amounted to 2 µg/mL (≈ 4.25 µM). For the same compound, the CC50 at 72 h in data set [4] is over 40 µg/mL. In addition, in data set [6], the selectivity ratio is over 20.

As for `COC(=O)c1cc(-c2cccc(NC(=O)c3ccc(/C=C/C(=O)c4ccc(C)c([N+](=O)[O-])c4)cc3)c2)on1`, the result (in data set [3]; in data set [5]; with Mycobacteroides chelonae) was inactive. Also, the MIC in data set [2] stood at 4 µg/mL (≈ 7.82 µM). For the same compound, in data set [4], the CC50 at 72 h was over 80 µg/mL. Further, the selectivity ratio in data set [6] is over 20.

Turning to `COC(=O)c1cc(-c2cccc(NC(=O)c3ccc(/C=C/C(=O)c4ccc5c(c4)OCO5)cc3)c2)on1`, the result (in data set [3]; in data set [5]; with Mycobacteroides chelonae) was inactive. Moreover, in data set [2], the MIC amounted to 2 µg/mL (≈ 4.03 µM). Further, in data set [4], the CC50 at 72 h is over 40 µg/mL. For the same compound, the selectivity ratio in data set [6] is over 20.

As for `COC(=O)c1cc(-c2cccc(NC(=O)c3ccc(/C=C/C(=O)c4ccc(Br)cc4)cc3)c2)on1`, the outcome (in data set [3]; in data set [5]; in the data set on Mycobacteroides chelonae) was inactive. The minimal inhibitory concentration (MIC) in data set [2] was 1 µg/mL (≈ 1.88 µM). Moreover, the CC50 at 72 h in data set [4] was over 20 µg/mL. Moreover, in data set [6], the selectivity ratio is over 2.

`COC(=O)c1cc(-c2cccc(NC(=O)c3ccc(C4OC4C(=O)c4ccc(Cl)cc4)cc3)c2)on1` (centres undefined): the outcome (in data set [3]; in data set [5]; in the data set on Mycobacteroides chelonae) was inactive. The MIC in data set [2] amounted to 4 µg/mL (≈ 7.95 µM). In addition, in data set [4], the CC50 at 72 h was over 20 µg/mL. Also, the selectivity ratio in data set [6] is over 5.

In the case of `COC(=O)c1cc(-c2cccc(NC(=O)c3ccc(/C=C/C(=O)c4cccc(C(F)(F)F)c4)cc3)c2)on1`, the result (in data set [3]; in data set [5]; in the data set on Mycobacteroides chelonae) was inactive. Further, in data set [2], the MIC turned out to be 1 µg/mL (≈ 1.92 µM). The CC50 at 72 h in data set [4] is over 20 µg/mL. Also, the selectivity ratio in data set [6] was over 20.

Regarding `COC(=O)c1cc(-c2cccc(NC(=O)c3ccc(/C=C/C(=O)c4cccc(OC)c4)cc3)c2)on1`, the result (in data set [3]; in data set [5]; in the data set with Mycobacteroides chelonae) was inactive. The minimal inhibitory concentration (MIC) in data set [2] was 2 µg/mL (≈ 4.15 µM). Further, the cytotoxic concentration (CC50) at 72 h in data set [4] was over 100 µg/mL. In addition, the selectivity ratio in data set [6] is over 50.

For orientation: MIC means the lowest concentration found to suppress growth. What is called CC50 is the concentration that lowers cell viability or growth by half.
